Experimental data reported in ChEMBL document CHEMBL2311407, “Design and synthesis of diazatricyclodecane agonists of the G-protein-coupled receptor 119” (J Med Chem, 2013).
In brackets after ≈: the same amount, converted by molar mass.

Tests used:
[1] = Tmax in Sprague-Dawley rat at 30 mg/kg, po dosing of milled material in 0.5% methylcellulose; type: ADME, organism-based; parameters: dose 30 mg/kg, route oral; settings: in vivo
Procedure, shortened: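 Nanomilled material (about 190 nm after milling) was suspended in 0.5% methylcellulose and dosed orally to rats. Plasma concentrations are reported as total drug. Values are mean ± SD from three animals.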

[2] = Cmax in Beagle dog at 1 mg/kg, iv; type: ADME, organism-based, Canis lupus familiaris; parameters: dose 1 mg/kg, route intravenous; settings: in vivo
Procedure, shortened: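 Male beagle dogs received 1 mg/kg iv at 2 mL/kg in 5% dimethylacetamide/75% PEG200/20% (30% SBE-CD). Plasma concentrations are total drug. Values are the mean of two animals.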

[3] = Oral bioavailability in Beagle dog at 3 mg/kg administered as spray dried dispersion; type: ADME, organism-based, Canis lupus familiaris; settings: in vivo
Procedure, shortened: (§1)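 Male beagle dogs were dosed po at 3 mg/kg, 0.6 mL/kg, as 25% spray dried dispersion in 20 mM Tris buffer with 0.5% methylcellulose + 0.5% HPMCAS-HF, pH 7.4. Plasma concentrations are total drug. Values are the mean of two animals. F is calculated against 1 mg/kg iv dog data.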

[4] = AUC in Sprague-Dawley rat at 1 mg/kg, iv; type: ADME, organism-based; parameters: dose 1 mg/kg, route intravenous; settings: plasma
Procedure, shortened: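 Rats received 1 mg/kg iv in 10% N-methylpyrrolidone and 90% of a 30% SBE-CD solution. Plasma concentrations are total drug. Data are mean ± SD of three animals.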

[5] = Tmax in Beagle dog at 10 mg/kg, po administered as spray dried dispersion; type: ADME, organism-based, Canis lupus familiaris; parameters: dose 10 mg/kg, route oral; settings: in vivo
Procedure, shortened: (§2)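 Oral gavage in male beagle dogs at 10, 30 or 100 mg/kg, 5 mL/kg, as 25% spray dried dispersion in 20 mM Tris buffer in 0.5% methylcellulose and 0.5% HPMCAS-HF, pH 7.4. Plasma concentrations are total drug. Values are the mean of two animals. F is based on 1 mg/kg iv dog data.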

[6] = AUC in Beagle dog at 3 mg/kg, po administered as spray dried dispersion; type: ADME, organism-based, Canis lupus familiaris; parameters: dose 3 mg/kg, route oral; settings: plasma; procedure, shortened: as §1
[7] = Tmax in Beagle dog at 100 mg/kg, po administered as spray dried dispersion; type: ADME, organism-based, Canis lupus familiaris; parameters: dose 100 mg/kg, route oral; settings: in vivo; procedure, shortened: as §2
[8] = AUC in Sprague-Dawley rat at 3 mg/kg, po dosing of milled material in 0.5% methylcellulose; type: ADME, organism-based; parameters: dose 3 mg/kg, route oral; settings: in vivo
Procedure, shortened: (§3)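 Rat po dosing of milled material (2−25 μm premilling, about 190 nm postmilling) suspended in 0.5% methylcellulose. Plasma concentrations are total drug. Data are mean ± SD of three animals. F is calculated from 1 mg/kg rat iv data.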

[9] = AUC in Beagle dog at 30 mg/kg, po administered as spray dried dispersion; type: ADME, organism-based, Canis lupus familiaris; parameters: dose 30 mg/kg, route oral; settings: plasma; procedure, shortened: as §2
[10] = Cmax in Sprague-Dawley rat at 3 mg/kg, po dosing in 0.5% methylcellulose; type: ADME, organism-based; parameters: dose 3 mg/kg, route oral; settings: in vivo
Procedure, shortened: (§4)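 Rats were dosed orally at 3 mg/kg in 0.5% methylcellulose. Plasma concentrations are total drug. Data are mean ± SD of three animals. F is based on 1 mg/kg rat iv PK.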

[11] = Cmax in Beagle dog at 30 mg/kg, po administered as spray dried dispersion; type: ADME, organism-based, Canis lupus familiaris; parameters: dose 30 mg/kg, route oral; settings: in vivo; procedure, shortened: as §2
[12] = AUC in Sprague-Dawley rat at 3 mg/kg, po dosing in 0.5% methylcellulose; type: ADME, organism-based; parameters: dose 3 mg/kg, route oral; settings: in vivo; procedure, shortened: as §4
[13] = Oral bioavailability in Sprague-Dawley rat at 3 mg/kg administered as spray dried dispersion; type: ADME, organism-based; settings: in vivo
Procedure, shortened: (§5)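 Rats were dosed po at 0.6 mL/kg with a 25% amorphous spray dried dispersion (with HPMCAS-HF) in 20 mM Tris buffer with 0.5% methylcellulose + 0.5% HPMCAS-HF, pH 7.4. Plasma concentrations are total drug. Data are mean ± SD of three animals. F is based on 1 mg/kg rat iv data.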

[14] = Cmax in Beagle dog at 100 mg/kg, po administered as spray dried dispersion; type: ADME, organism-based, Canis lupus familiaris; parameters: dose 100 mg/kg, route oral; settings: in vivo; procedure, shortened: as §2
[15] = Half life in Beagle dog at 3 mg/kg, po administered as spray dried dispersion; type: ADME, organism-based, Canis lupus familiaris; parameters: dose 3 mg/kg, route oral; settings: in vivo; procedure, shortened: as §1
[16] = Apparent permeability in MDCK2 cells; type: ADME, cell-based, Canis lupus familiaris, MDCK-II; settings: dog, MDCK
[17] = Tmax in Beagle dog at 3 mg/kg, po administered as spray dried dispersion; type: ADME, organism-based, Canis lupus familiaris; parameters: dose 3 mg/kg, route oral; settings: in vivo; procedure, shortened: as §1
[18] = Oral bioavailability in Sprague-Dawley rat at 30 mg/kg administered as spray dried dispersion; type: ADME, organism-based; settings: in vivo; procedure, shortened: as §5
[19] = AUC in Beagle dog at 10 mg/kg, po administered as spray dried dispersion; type: ADME, organism-based, Canis lupus familiaris; parameters: dose 10 mg/kg, route oral; settings: plasma; procedure, shortened: as §2
[20] = Oral bioavailability in Sprague-Dawley rat at 30 mg/kg administered as milled material in 0.5% methylcellulose; type: ADME, organism-based; settings: in vivo; procedure, shortened: as §3
[21] = Fraction unbound in Sprague-Dawley rat plasma; type: ADME, cell-free
[22] = Volume of distribution at steady state in Beagle dog at 1 mg/kg, iv; type: ADME, organism-based, Canis lupus familiaris; parameters: dose 1 mg/kg, route intravenous; settings: in vivo, read-out: Vdss
Procedure, shortened: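 Male beagle dogs received 1 mg/kg iv at 2 mL/kg in 5% DMA/75% PEG200/20% (30% SBE-CD). Plasma concentrations are reported as total drug. Parameters are means from two animals.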

[23] = Apparent intrinsic clearance in human liver microsomes; type: ADME, Microsome; settings: read-out: CLH(app)
[24] = Oral bioavailability in Beagle dog at 30 mg/kg administered as spray dried dispersion; type: ADME, organism-based, Canis lupus familiaris; settings: in vivo; procedure, shortened: as §2
[25] = Thermodynamic solubility of the compound in PBS at pH 7.4; type: physicochemical; settings: read-out: Therm_solubility
[26] = Cmax in Sprague-Dawley rat at 3 mg/kg, po administered as spray dried dispersion; type: ADME, organism-based; parameters: dose 3 mg/kg, route oral; settings: in vivo; procedure, shortened: as §5

In the case of `Cc1c(Oc2ccc(-n3cnnn3)cc2F)ncnc1N1C2CC3CC1CC(C2)N3C(=O)OC1(C)CC1`, the Tmax [1] is reported as 6 h, the Cmax [2] is reported as 515 ng/mL and the bioavailability [3] is reported as 60%. The AUC [4] was 1360 ng·h/mL, the Tmax [5] was 1 h and the AUC [6] was 8580 ng·h/mL. For the same compound, the Tmax [7] was 1.5 h, the AUC [8] was 3180 ng·h/mL and the AUC [9] was 76800 ng·h/mL. It also gave a Cmax [10] of 24.2 ng/mL, a Cmax [11] of 3750 ng/mL and an AUC [12] of 312 ng·h/mL. It also gave a bioavailability [13] greater than 100%, a Cmax [14] of 6030 ng/mL and a half-life [15] of 20 h. It also gave a Papp [16] of 3.5 ×10⁻⁶ cm/s, a Tmax [17] of 1 h and a bioavailability [18] greater than 100%. For the same compound, the AUC [19] was 41000 ng·h/mL, the bioavailability [20] was 31% and the fraction unbound [21] was 0.01. For the same compound, the Vd [22] was 3.7 L/kg, the CLint scaled [23] was less than 9.5 mL/min/kg and the bioavailability [24] was 54%. For the same compound, the solubility thermodynamic [25] was 0.7 µg/mL (≈ 1.38 µM) and the Cmax [26] was 484 ng/mL.
